Here are results for one molecule from ChEMBL document CHEMBL5543124, “Lead Compound Development of SRC-3 Inhibitors with Improved Pharmacokinetic Properties and Anticancer Efficacy” (J Med Chem, 2024).

Data set [1] relates to MDA-MB-468. The data set is described as follows: Cytotoxicity against human MDA-MB-468 cells assessed as inhibition of cell growth incubated for 72 hrs by MTT assay. The format is functional, cell-based. The following applies: MDA-MB-468, 72 h. The method in brief: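 Cells seeded and grown to 70–80% confluence, then exposed for 72 h to a titration series (0.2–1000 nM). Viability read by MTT relative to untreated cells, with 6 replicates per concentration. IC50 fitted with a Hill-slope model.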
Background: Tetrazolium assays rely on reduction of a dye to a coloured formazan, in cell work by metabolically active cells.

Data set [2] in a line: Half life in CD-1 mouse at 10 mg/kg,po administration measured upto 48 hrs by LC-MS/MS analysis. Type of data set: ADME, organism-based. The following applies: in vivo. The method in brief: (§1)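 Oral gavage in ICR male mice (n = 3); dosing solution 1 mg/mL in 20% DMSO, 16% PEG, 4% dextrose in PBS. Tail-vein blood (10 μL) taken at 15, 30 min and 1, 2, 4, 8, 24, 48 h. Plasma quantified by LC-MS/MS against a 0.5–1000 ng/mL calibration; parameters from a non-compartmental extravascular model.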

Data set [3] in a line: Tmax in CD-1 mouse at 10 mg/kg,po administration measured upto 48 hrs by LC-MS/MS analysis. The following applies: in vivo. The format is ADME, organism-based. The method in brief: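 Male ICR mice (n=3) dosed by oral gavage at 10 mg/kg from a 1 mg/mL solution in 20% DMSO/16% PEG/4% dextrose in PBS. Tail-vein blood (10 μL) drawn at 15 and 30 min and at 1, 2, 4, 8, 24 and 48 h. Plasma quantified by LC-MS/MS against calibration standards. Parameters from non-compartmental extravascular model.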

Data set [4] is described as follows: Cmax in CD-1 mouse at 10 mg/kg,po administration measured upto 48 hrs by LC-MS/MS analysis. Type of data set: ADME, organism-based. As to conditions: in vivo. The method in brief:
as §1

Data set [5] can be described thus: AUC (0 to t) in CD-1 mouse at 10 mg/kg,po administration measured upto 48 hrs by LC-MS/MS analysis. The following applies: in vivo. The format is ADME, organism-based. The method in brief: as §1
For data set [6], the target named is T1, Endothelin-1 receptor (Homo sapiens, UniProt P25101).
T1 sequence (P25101 whole entry): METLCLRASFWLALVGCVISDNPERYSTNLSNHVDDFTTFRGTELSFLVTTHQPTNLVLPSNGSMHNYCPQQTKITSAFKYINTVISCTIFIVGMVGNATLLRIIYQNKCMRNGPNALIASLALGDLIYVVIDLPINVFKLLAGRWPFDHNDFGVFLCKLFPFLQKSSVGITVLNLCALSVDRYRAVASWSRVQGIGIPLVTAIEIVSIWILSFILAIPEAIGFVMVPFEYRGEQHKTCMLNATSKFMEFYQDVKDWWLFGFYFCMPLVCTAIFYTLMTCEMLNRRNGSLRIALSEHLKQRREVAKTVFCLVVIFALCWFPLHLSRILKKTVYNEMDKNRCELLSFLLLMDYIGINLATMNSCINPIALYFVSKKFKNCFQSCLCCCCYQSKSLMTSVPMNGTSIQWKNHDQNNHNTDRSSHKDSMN
The data set is described as follows: Agonist activity at EDNRA (unknown origin) by calcium flux assay. Type of data set: toxicity. The method in brief:
(§2)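 Tested in a commercial off-target safety screening panel of 78 targets. Values reported as RC50, taken as IC50 except for agonist mode, where RC50 is EC50.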
(In general: A change in cytosolic calcium serves as a functional read-out for many receptors and channels.)

The target in data set [7] is 5-hydroxytryptamine receptor 2B (Homo sapiens, UniProt P41595). Briefly: Antagonist activity at HTR2B (unknown origin) by calcium flux assay. Type of data set: toxicity. In outline: as §2
Sequence of 5-hydroxytryptamine receptor 2B (P41595 whole entry): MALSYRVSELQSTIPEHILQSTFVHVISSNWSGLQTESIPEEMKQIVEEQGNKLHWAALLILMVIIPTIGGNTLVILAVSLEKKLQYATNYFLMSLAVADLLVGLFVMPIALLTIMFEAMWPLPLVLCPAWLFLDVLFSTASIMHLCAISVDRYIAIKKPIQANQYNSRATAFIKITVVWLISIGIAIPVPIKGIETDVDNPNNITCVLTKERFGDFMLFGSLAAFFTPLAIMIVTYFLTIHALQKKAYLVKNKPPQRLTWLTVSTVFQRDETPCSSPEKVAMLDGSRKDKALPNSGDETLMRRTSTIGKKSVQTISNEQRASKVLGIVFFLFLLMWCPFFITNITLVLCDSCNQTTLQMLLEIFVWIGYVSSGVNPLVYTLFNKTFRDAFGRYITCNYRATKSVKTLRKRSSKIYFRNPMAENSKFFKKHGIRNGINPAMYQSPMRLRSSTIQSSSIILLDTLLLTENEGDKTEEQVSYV
Data set [8] concerns the target T2, Voltage-gated inwardly rectifying potassium channel KCNH2 (Homo sapiens, UniProt Q12809). The data set is described as follows: Inhibition of hERG. Type of data set: toxicity. On the technique in general: The hERG channel carries a current that helps repolarise heart muscle cells.
The target of data set [9] is T3, Prostaglandin G/H synthase 2 (Homo sapiens, UniProt P35354).
T3 sequence (P35354 whole entry): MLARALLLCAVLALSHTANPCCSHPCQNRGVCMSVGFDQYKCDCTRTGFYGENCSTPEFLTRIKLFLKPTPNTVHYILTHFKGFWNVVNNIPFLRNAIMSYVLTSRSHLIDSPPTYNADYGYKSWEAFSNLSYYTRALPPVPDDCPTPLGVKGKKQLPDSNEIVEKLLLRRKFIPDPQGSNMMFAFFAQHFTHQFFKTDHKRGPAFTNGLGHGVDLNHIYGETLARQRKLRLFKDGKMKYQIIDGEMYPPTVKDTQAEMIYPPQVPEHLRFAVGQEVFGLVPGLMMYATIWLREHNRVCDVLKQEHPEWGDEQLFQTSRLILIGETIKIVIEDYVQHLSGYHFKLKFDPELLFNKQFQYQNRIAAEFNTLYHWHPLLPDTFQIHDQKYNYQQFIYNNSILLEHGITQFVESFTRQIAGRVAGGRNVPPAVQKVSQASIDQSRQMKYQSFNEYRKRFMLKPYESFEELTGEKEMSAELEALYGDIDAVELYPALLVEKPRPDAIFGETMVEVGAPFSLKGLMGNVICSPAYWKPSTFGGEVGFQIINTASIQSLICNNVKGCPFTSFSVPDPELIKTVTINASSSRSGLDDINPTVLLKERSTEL
Briefly: Inhibition of COX2 (unknown origin). Type of data set: toxicity. The method in brief: as §2

Data set [10] deals with T2, Voltage-gated inwardly rectifying potassium channel KCNH2. The data set is described as follows: Inhibition of hERG transfected in HEK293 cells by patch clamp assay. The format is toxicity, cell-based.
A short description of data set [11]: Half life in human liver microsomes at 1 uM incubated for 30 mins in presence of NADPH by LC-MS/MS analysis. Type of data set: ADME, Microsome. The following applies: 0.5 h. The method in brief: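 Human liver microsomes (1 mg/mL final) in 100 mM phosphate buffer with or without NADPH; compound at 1 μM final, 37 °C. Samples taken at 0, 5, 10, 20, 30 min (0 and 30 min without NADPH), quenched with cold acetonitrile containing internal standards, analysed by LC-MS/MS; verapamil as control.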

Data set [12] in a line: Stability in human plasma incubated upto 150 mins. Type of data set: ADME, cell-free. As to conditions: 2.5 h.
Data set [13] in a line: Toxicity in SCID mouse orthotopically xenografted with human Panc-1-Luc cells assessed as change in body weight at 10 mg/kg,ip administration once daily for 8 weeks. Type of data set: organism-based. As to conditions: in vivo, 1344 h. The method in brief: (§3)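 Male SCID mice (8 weeks) received orthotopic pancreatic implants of Panc-1-Luc cells (0.5×10^6 per mouse). Mice randomized by luciferase imaging (n=5 per group). From day 8, dosed 10 mg/kg i.p. or solvent vehicle once daily. Body weight recorded weekly; mice euthanized at day 63.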

Data set [14] relates to Prostate cancer organoid. Briefly: Antitumor activity against patient derived Prostate cancer PDX organoid assessed as reduction in organoid formation measured after 2 weeks. Type of data set: functional, tissue-based. The following applies: Homo sapiens. The method in brief:
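Single cells from prostate cancer PDX tumors (collagenase I/III digest); 20000 cells embedded in collagen gel and cultured overnight, then treated or vehicle for 14 days with at least 5 wells per dose. Organoids imaged and counted on day 14; groups compared by Student t test.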

The subject of data set [15] is MDA-PCa-118b. The data set is described as follows: Antitumor activity against patient derived MDA-PCa-118b cells xenografted in SCID mouse assessed as reduction in tumor burden in femur at 10 mg/kg,ip administration measured after 4 weeks by hematoxylin and eosin staining based analysis. As to conditions: Homo sapiens. The format is functional, organism-based. The method in brief: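 AR-PDX 118b cells (1×10^5) injected via intra-femoral artery in male SCID mice (8–9 weeks). After 2 weeks, 10 mg/kg/day ip or vehicle for 4 weeks (n = 9/group). X-ray imaging every two weeks. At the end, femurs CT-scanned (5 per group) with 3D-reconstruction tumor size, and H&E histology used for tumor/femur area ratio.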

Data set [16] in a line: Toxicity in SCID mouse orthotopically xenografted with human Panc-1-Luc cells assessed as change in body weight at 10 mg/kg,ip administration once daily for 63 days. Type of data set: organism-based. As to conditions: in vivo, 1512 h, time 63 day. In outline:
as §3

In general, IC50 refers to the concentration at which inhibition is half-maximal. The term Tmax denotes the time from dosing to the highest level. One may read the Cmax as the highest concentration seen after dosing. For orientation: EC50 means the midpoint of the concentration-response curve.

The source made the active and inactive calls. The rule behind the calls is not given here.

T2 sequence (Q12809 whole entry): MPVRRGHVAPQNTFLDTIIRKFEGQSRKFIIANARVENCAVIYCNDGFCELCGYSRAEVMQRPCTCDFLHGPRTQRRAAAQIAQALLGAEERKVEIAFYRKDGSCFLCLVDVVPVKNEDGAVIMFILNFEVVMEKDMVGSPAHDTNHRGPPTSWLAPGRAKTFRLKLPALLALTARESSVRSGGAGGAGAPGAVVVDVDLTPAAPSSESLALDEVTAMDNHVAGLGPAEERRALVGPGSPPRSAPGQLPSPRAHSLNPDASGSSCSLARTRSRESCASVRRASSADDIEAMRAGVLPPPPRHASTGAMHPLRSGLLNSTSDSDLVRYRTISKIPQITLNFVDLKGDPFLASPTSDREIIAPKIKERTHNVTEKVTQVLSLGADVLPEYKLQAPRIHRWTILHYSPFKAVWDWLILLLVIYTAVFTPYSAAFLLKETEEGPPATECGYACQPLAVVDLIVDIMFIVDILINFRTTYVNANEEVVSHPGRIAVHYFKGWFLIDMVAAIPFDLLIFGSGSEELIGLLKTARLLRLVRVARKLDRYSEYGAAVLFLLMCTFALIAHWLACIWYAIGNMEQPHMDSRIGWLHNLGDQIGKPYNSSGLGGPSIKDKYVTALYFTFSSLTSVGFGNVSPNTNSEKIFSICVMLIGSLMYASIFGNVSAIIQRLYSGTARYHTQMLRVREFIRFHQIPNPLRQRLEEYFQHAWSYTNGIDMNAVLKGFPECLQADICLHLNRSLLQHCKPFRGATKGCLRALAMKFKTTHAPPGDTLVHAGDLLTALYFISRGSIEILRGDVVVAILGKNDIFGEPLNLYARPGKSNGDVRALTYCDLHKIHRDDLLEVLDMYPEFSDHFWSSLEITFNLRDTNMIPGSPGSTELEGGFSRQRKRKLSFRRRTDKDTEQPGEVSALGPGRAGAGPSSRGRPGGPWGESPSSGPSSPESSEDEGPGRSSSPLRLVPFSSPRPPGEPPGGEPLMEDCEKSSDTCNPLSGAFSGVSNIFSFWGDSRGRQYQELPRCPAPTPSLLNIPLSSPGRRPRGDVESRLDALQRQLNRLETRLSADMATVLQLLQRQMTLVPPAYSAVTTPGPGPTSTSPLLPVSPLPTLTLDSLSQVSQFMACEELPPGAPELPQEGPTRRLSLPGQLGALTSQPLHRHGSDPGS

With `C/C(=N\N=c1/[nH]c2cc(F)c(F)cc2n1C)c1ccc(F)cn1`, the IC50 turned out to be 15 nM in data set [1]; 4100 nM in data set [7]; 2700 nM in [8]; 3000 nM in [9]; 1130 nM in data set [10]. For the same molecule, the t1/2 in data set [2] amounted to 858 min; in data set [11], 8.49 min. Also, the Tmax in [3] was 15 min. Further, the Cmax in data set [4] is 217 ng/mL. For the same molecule, the AUCt in data set [5] turned out to be 1719 ng·h/mL. In addition, in data set [6], the EC50 was 6400 nM. For the same molecule, the Stability result in data set [12] is reported as “Stable”. For the same molecule, the Activity result in data set [13] and in data set [16] was “Non-Toxic” in each case. Further, the outcome in data set [14] and in data set [15] was Active.
